Broadly, the MBC is the lowest tested concentration that kills the bacteria rather than only halting them.

≈ marks a conversion by molar mass, not a printed value.

The record followed here is ChEMBL document CHEMBL1131226, “Structure-activity relationship of 2-[[(2-pyridyl)methyl]thio]-1H- benzimidazoles as anti Helicobacter pylori agents in vitro and evaluation of their in vivo efficacy” (J Med Chem, 1998).

The test system of one series is Helicobacter pylori. As to the kind of experiment: Antibacterial activity against Helicobacter pylori strain. The format is functional. The essentials: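 H. pylori ATCC 43504 in Brucella broth (pH 7.0) with 10% FCS, starting at ~10⁶ CFU/mL. Compounds were tested as twofold serial dilutions, 0.5–256 μg/mL, made in DMSO. Cultures were incubated 72 h at 37 °C under 85% N₂/10% CO₂/5% O₂ and read by OD at 560 nm. MIC is the lowest concentration completely inhibiting growth.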

For series [1] the following is noted: chromatographic retention.
Another series relates to Helicobacter felis. As to the kind of experiment: Antibacterial activity against Helicobacter felis strain in vitro.

In the series on Helicobacter pylori, `CC(=O)c1ccc2[nH]c(SCc3ncc(C)cc3C)nc2c1` registered an MBC of 128 µg/mL (≈ 411 µM). In series [1], this compound came in with a Log Ko of -0.11.

`CCOc1ccnc(CSc2nc3ccccc3[nH]2)c1C`: the minimal bactericidal concentration (MBC) with Helicobacter pylori stood at 2 µg/mL (≈ 6.68 µM). In series [1], the “Log Ko” value is reported as 0.19.

In the series with Helicobacter pylori, `Cc1c(OCC(F)(F)F)ccnc1CSc1nc2ccccc2[nH]1` [LANSOPRAZOLE SULFIDE] had a minimal bactericidal concentration (MBC) of 4 µg/mL (≈ 11.3 µM). Moreover, in series [1], the “Log Ko” value is reported as 0.28.

Regarding `c1ccc(CSc2nc3ccccc3[nH]2)nc1`, the minimal bactericidal concentration (MBC) against Helicobacter pylori was 128 µg/mL (≈ 530 µM).

Compound `CC(=O)c1ccc2[nH]c(SCc3cc(C(C)(C)C)ccn3)nc2c1` displayed a minimal bactericidal concentration (MBC) against Helicobacter pylori of 64 µg/mL (≈ 189 µM). Further, the “Log Ko” value in series [1] turned out to be 0.18.

As for `COCCCOc1ccnc(CSc2nc3ccccc3[nH]2)c1C`, the MBC against Helicobacter pylori amounted to 2 µg/mL (≈ 5.82 µM). The “Log Ko” value in series [1] was 0.07.

For `COCCOc1ccnc(CSc2nc3ccccc3[nH]2)c1C`, in the series on Helicobacter pylori, the MBC was determined as 2 µg/mL (≈ 6.07 µM). Besides, the Log Ko in series [1] is -0.17.

In the series with Helicobacter pylori, `COc1c(C)cnc(CSc2nc3cc(C(C)(C)C)ccc3[nH]2)c1C` registered an MBC of 8 µg/mL (≈ 22.5 µM). Also, the “Log Ko” value in series [1] worked out at 0.86.

Regarding `Cc1c(OCC2CC2)ccnc1CSc1nc2ccccc2[nH]1`, the MBC in the series with Helicobacter pylori was found to be 1 µg/mL (≈ 3.07 µM); against Helicobacter felis it was 0.5 µg/mL (≈ 1.54 µM). For the same compound, the “Log Ko” value in series [1] is 0.46.

Turning to `C=CCOc1ccnc(CSc2nc3ccccc3[nH]2)c1C`, in the series on Helicobacter pylori, the MBC amounted to 1 µg/mL (≈ 3.21 µM). Further, the “Log Ko” value in series [1] came to 0.26.

As to `COc1ccnc(CSc2nc3cc(CO)ccc3[nH]2)c1C`, the MBC with Helicobacter pylori stood at 128 µg/mL (≈ 406 µM). This compound also displayed a Log Ko in series [1] of -0.66.

Consider `CC1(C)S[C@@H]2[C@H](NC(=O)[C@H](N)c3ccc(O)cc3)C(=O)N2[C@H]1C(=O)O` [AMOXICILLIN], for which the MBC in the series with Helicobacter pylori and against Helicobacter felis was 0.05 µg/mL (≈ 0.137 µM) throughout.

In the series on Helicobacter pylori, `Clc1ccnc(CSc2nc3ccccc3[nH]2)c1` came in with an MBC of 64 µg/mL (≈ 232 µM). The same compound returned a Log Ko in series [1] of -0.08.

Compound `COc1ccc2[nH]c(SCc3cc(SC)ccn3)nc2c1` returned an MBC against Helicobacter pylori of 256 µg/mL (≈ 806 µM). Moreover, the Log Ko in series [1] is -0.16.

With `Cc1c(OCc2ccccc2)ccnc1CSc1nc2ccccc2[nH]1`, the minimum bactericidal concentration (MBC) against Helicobacter pylori came to 8 µg/mL (≈ 22.1 µM). Moreover, the “Log Ko” value in series [1] is on record as 0.67.

In the case of `Cc1cnc(CSc2nc3cc(C)ccc3[nH]2)c(C)c1`, in the series with Helicobacter pylori, the minimum bactericidal concentration (MBC) turned out to be 32 µg/mL (≈ 113 µM). In series [1], the “Log Ko” value is recorded as 0.23.

Compound `COc1ccnc(CSc2nc3ccccc3[nH]2)c1C` showed a minimal bactericidal concentration (MBC) against Helicobacter pylori of 32 µg/mL (≈ 112 µM). The compound also registered a Log Ko in series [1] of -0.08.

In the series with Helicobacter pylori, `C#CCOc1ccnc(CSc2nc3ccccc3[nH]2)c1C` yielded an MBC of 2 µg/mL (≈ 6.46 µM). In series [1], this compound displayed a Log Ko of -0.01.

`c1ccc2[nH]c(SCc3cc(OCC4CC4)ccn3)nc2c1` showed an MBC in the series with Helicobacter pylori of 32 µg/mL (≈ 103 µM). Also, the “Log Ko” value in series [1] amounted to 0.13.

Take `Cc1cnc(CSc2nc3cc(Cl)ccc3[nH]2)c(C)c1`: in the series with Helicobacter pylori, the MBC turned out to be 8 µg/mL (≈ 26.3 µM). The “Log Ko” value in series [1] turned out to be 0.45.

In turn, `COc1ccc2[nH]c(SCc3ncc(C)c(OC)c3C)nc2c1` [UFIPRAZOLE] displayed a minimal bactericidal concentration (MBC) in the series with Helicobacter pylori of 32 µg/mL (≈ 97.1 µM). For the same compound, the “Log Ko” value in series [1] was determined as 0.

As for `Cc1c(OCC(C)C)ccnc1CSc1nc2ccccc2[nH]1`, in the series on Helicobacter pylori, the minimum bactericidal concentration (MBC) was determined as 1 µg/mL (≈ 3.05 µM). For the same compound, the “Log Ko” value in series [1] worked out at 0.75.

As to `Cc1ccnc(CSc2nc3ccccc3[nH]2)c1`, the MBC in the series with Helicobacter pylori was 128 µg/mL (≈ 501 µM). This compound had a Log Ko in series [1] of -0.21.

As for `COc1ccnc(CSc2nc3ccccc3[nH]2)c1`, the MBC against Helicobacter pylori worked out at 64 µg/mL (≈ 236 µM). The same compound came in with a Log Ko in series [1] of -0.3.

In turn, `COc1c(C)cnc(CSc2nc3ccccc3[nH]2)c1C` came in with an MBC with Helicobacter pylori of 8 µg/mL (≈ 26.7 µM). In addition, in series [1], the “Log Ko” value worked out at 0.05.

Consider `COc1ccnc(CSc2nc3cc(F)ccc3[nH]2)c1OC`, for which, in the series with Helicobacter pylori, the minimum bactericidal concentration (MBC) was 4 µg/mL (≈ 12.5 µM). In addition, the “Log Ko” value in series [1] is recorded as 0.44.
